{
  "source": "ChEMBL document CHEMBL1240350",
  "about": "“In vitro activity of CEM-101 against Streptococcus pneumoniae and Streptococcus pyogenes with defined macrolide resistance mechanisms” (Antimicrob Agents Chemother, 2010)",
  "key": {"Streptococcus pyogenes [1]": {"tested_on": "Streptococcus pyogenes", "test": "Antibacterial activity against macrolide-resistant Streptococcus pyogenes harboring erm(A) gene after overnight incubation by agar dilution method", "assay_type": "functional", "in_short": "(§1)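 Agar dilution MICs on Mueller-Hinton agar with 5% sheep blood. Inoculum 10^4 CFU/spot, incubated overnight at 35°C in ambient air. Clinical S. pneumoniae or group A streptococcal isolates; resistance genotypes (erm(B), erm(A), mef(A)/mef(E)) were assigned by PCR. S. pneumoniae ATCC 49619 served as QC strain in each run. Range, MIC50 and MIC90 reported per phenotype group.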"}, "Streptococcus pneumoniae [2]": {"tested_on": "Streptococcus pneumoniae", "test": "Antibacterial activity against macrolide-susceptible Streptococcus pneumoniae 7127 harboring S20N mutation in L4 ribosomal protein and A105V mutation in L22 ribosomal protein after 15 passages and 10 compound-free subculturing by retest method", "assay_type": "functional"}, "Streptococcus pneumoniae [3]": {"tested_on": "Streptococcus pneumoniae", "test": "Antibacterial activity against macrolide-resistant Streptococcus pneumoniae 3009 harboring mutation in 23S rRNA after 20 passages and 10 compound-free subculturing by retest method", "assay_type": "functional"}, "Streptococcus pneumoniae [4]": {"tested_on": "Streptococcus pneumoniae", "test": "Antibacterial activity against macrolide-resistant Streptococcus pneumoniae 24 harboring erm(B) gene after 14 passages and 10 compound-free subculturing by retest method", "assay_type": "functional", "in_short": "(§2)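 Multistep selection by daily serial passage in subinhibitory drug concentrations. Medium was cation-adjusted Mueller-Hinton broth plus 5% lysed horse blood. Each day the next inoculum came from the tube 1–2 dilutions below the MIC whose turbidity matched the growth control, for up to 50 days. Clone MICs by CLSI macrodilution; identity to the parent confirmed by SmaI PFGE.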"}, "Streptococcus pneumoniae [5]": {"tested_on": "Streptococcus pneumoniae", "test": "Antibacterial activity against macrolide-susceptible Streptococcus pneumoniae 7127 harboring S20N mutation in L4 ribosomal protein and A105V mutation in L22 ribosomal protein after overnight incubation by agar dilution method", "assay_type": "functional"}, "Streptococcus pneumoniae [6]": {"tested_on": "Streptococcus pneumoniae", "test": "Antibacterial activity against macrolide-resistant Streptococcus pneumoniae 2686 harboring mutation in L4 ribosomal protein after 25 passages and 10 compound-free subculturing by retest method", "assay_type": "functional"}, "Streptococcus pyogenes [7]": {"tested_on": "Streptococcus pyogenes", "test": "Antibacterial activity against macrolide-resistant Streptococcus pyogenes 2011 harboring mef(A) gene after 50 passages following overnight incubation by agar dilution method"}, "Streptococcus pneumoniae [8]": {"tested_on": "Streptococcus pneumoniae", "test": "Antibacterial activity against macrolide-resistant Streptococcus pneumoniae harboring mef(A) gene after overnight incubation by agar dilution method", "assay_type": "functional", "in_short": "as §1"}, "Streptococcus pyogenes [9]": {"tested_on": "Streptococcus pyogenes", "test": "Antibacterial activity against macrolide-resistant Streptococcus pyogenes 2094 harboring erm(A) gene after 43 passages and 10 compound-free subculturing by retest method"}, "Streptococcus pneumoniae [10]": {"tested_on": "Streptococcus pneumoniae", "test": "Antibacterial activity against macrolide-susceptible Streptococcus pneumoniae 1077 after 49 passages and 10 compound-free subculturing by retest method", "assay_type": "functional"}, "Streptococcus pyogenes [11]": {"tested_on": "Streptococcus pyogenes", "test": "Antibacterial activity against macrolide-susceptible Streptococcus pyogenes 2132 after overnight incubation by agar dilution method"}, "Streptococcus pneumoniae [12]": {"tested_on": "Streptococcus pneumoniae", "test": "Antibacterial activity against macrolide-susceptible Streptococcus pneumoniae 7127 harboring S20N mutation in L4 ribosomal protein and A105V mutation in L22 ribosomal protein after 43 passages and 10 compound-free subculturing by retest method", "assay_type": "functional"}, "Streptococcus pyogenes [13]": {"tested_on": "Streptococcus pyogenes", "test": "Antibacterial activity against macrolide-resistant Streptococcus pyogenes 237 harboring mutation in L4 ribosomal protein after 20 passages and 10 compound-free subculturing by retest method"}, "Streptococcus pneumoniae [14]": {"tested_on": "Streptococcus pneumoniae", "test": "Antibacterial activity against macrolide-resistant Streptococcus pneumoniae 1635 harboring erm(A) gene after 32 passages and 10 compound-free subculturing by retest method", "assay_type": "functional", "in_short": "as §2"}, "Streptococcus pneumoniae [15]": {"tested_on": "Streptococcus pneumoniae", "test": "Antibacterial activity against macrolide-resistant Streptococcus pneumoniae 3665 harboring mef(A) gene after overnight incubation by agar dilution method", "assay_type": "functional"}, "Streptococcus pyogenes [16]": {"tested_on": "Streptococcus pyogenes", "test": "Antibacterial activity against Streptococcus pyogenes harboring mutation in L4 ribosomal protein after overnight incubation by agar dilution method", "assay_type": "functional", "in_short": "(§3)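 Clinical isolates collected 1998–2008, with macrolide-resistance genes confirmed by PCR. MICs by agar dilution on Mueller-Hinton agar with 5% sheep blood. Inoculum 10^4 CFU/spot, incubated overnight at 35°C in ambient air. S. pneumoniae ATCC 49619 was the quality-control strain in every run.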"}, "Streptococcus pyogenes [17]": {"tested_on": "Streptococcus pyogenes", "test": "Antibacterial activity against macrolide-resistant Streptococcus pyogenes 237 harboring mutation in L4 ribosomal protein after 43 passages and 10 compound-free subculturing by retest method"}, "Streptococcus pneumoniae [18]": {"tested_on": "Streptococcus pneumoniae", "test": "Antibacterial activity against macrolide-resistant Streptococcus pneumoniae harboring erm(B) gene after overnight incubation by agar dilution method", "assay_type": "functional", "in_short": "as §1"}, "Streptococcus pneumoniae [19]": {"tested_on": "Streptococcus pneumoniae", "test": "Antibacterial activity against Streptococcus pneumoniae harboring mef(A) gene after overnight incubation by agar dilution method", "assay_type": "functional", "in_short": "as §3"}, "Streptococcus pneumoniae [20]": {"tested_on": "Streptococcus pneumoniae", "test": "Antibacterial activity against macrolide-susceptible Streptococcus pneumoniae 1077 after 43 passages and 10 compound-free subculturing by retest method", "assay_type": "functional"}, "Streptococcus pyogenes [21]": {"tested_on": "Streptococcus pyogenes", "test": "Antibacterial activity against macrolide-resistant Streptococcus pyogenes 2011 harboring mef(A) gene after 35 passages and 10 compound-free subculturing by retest method"}, "Streptococcus pyogenes [22]": {"tested_on": "Streptococcus pyogenes", "test": "Antibacterial activity against macrolide-resistant Streptococcus pyogenes 2094 harboring erm(A) gene after 6 passages and 10 compound-free subculturing by retest method"}, "Streptococcus pyogenes [23]": {"tested_on": "Streptococcus pyogenes", "test": "Antibacterial activity against Streptococcus pyogenes harboring erm(B) gene after overnight incubation by agar dilution method", "assay_type": "functional", "in_short": "as §3"}, "Streptococcus pyogenes [24]": {"tested_on": "Streptococcus pyogenes", "test": "Antibacterial activity against macrolide-susceptible Streptococcus pyogenes 2132 after 28 passages and 10 compound-free subculturing by retest method"}, "Streptococcus pyogenes [25]": {"tested_on": "Streptococcus pyogenes", "test": "Antibacterial activity against macrolide-resistant Streptococcus pyogenes 237 harboring mutation in L4 ribosomal protein after overnight incubation by agar dilution method"}, "Streptococcus pneumoniae [26]": {"tested_on": "Streptococcus pneumoniae", "test": "Antibacterial activity against macrolide-susceptible Streptococcus pneumoniae 1077 after overnight incubation by agar dilution method", "assay_type": "functional"}, "Streptococcus pneumoniae [27]": {"tested_on": "Streptococcus pneumoniae", "test": "Antibacterial activity against macrolide-susceptible Streptococcus pneumoniae after overnight incubation by agar dilution method", "assay_type": "functional", "in_short": "as §1"}, "Streptococcus pneumoniae [28]": {"tested_on": "Streptococcus pneumoniae", "test": "Antibacterial activity against macrolide-resistant Streptococcus pneumoniae 3009 harboring mutation in 23S rRNA after overnight incubation by agar dilution method", "assay_type": "functional"}, "Streptococcus pneumoniae [29]": {"tested_on": "Streptococcus pneumoniae", "test": "Antibacterial activity against macrolide-resistant Streptococcus pneumoniae 1635 harboring erm(A) gene after 49 passages and 10 compound-free subculturing by retest method", "assay_type": "functional", "in_short": "as §2"}, "Streptococcus pneumoniae [30]": {"tested_on": "Streptococcus pneumoniae", "test": "Antibacterial activity against Streptococcus pneumoniae harboring erm(B) gene after overnight incubation by agar dilution method", "assay_type": "functional", "in_short": "as §3"}, "Streptococcus pneumoniae [31]": {"tested_on": "Streptococcus pneumoniae", "test": "Antibacterial activity against macrolide-resistant Streptococcus pneumoniae harboring erm(B) and mef(A) gene after overnight incubation by agar dilution method", "assay_type": "functional", "in_short": "as §1"}},
  "data": [
    {"compound": "CC[C@H]1OC(=O)[C@@](C)(F)C(=O)[C@H](C)[C@@H](O[C@@H]2O[C@H](C)C[C@H](N(C)C)[C@H]2O)[C@](C)(OC)C[C@@H](C)C(=O)[C@H](C)[C@H]2N(CCCCn3cc(-c4cccc(N)c4)nn3)C(=O)O[C@]12C", "note": "[SOLITHROMYCIN]", "values": [
      {"measurement": "MIC50", "setting": "Streptococcus pyogenes [1]", "value": 0.03, "unit": "µg/mL"},
      {"measurement": "MIC90", "setting": "Streptococcus pyogenes [1]", "value": 0.125, "unit": "µg/mL"},
      {"measurement": "MIC", "setting": "Streptococcus pneumoniae [2]", "value": 0.008, "unit": "µg/mL"},
      {"measurement": "MIC", "setting": "Streptococcus pneumoniae [3]", "value": 0.25, "unit": "µg/mL"},
      {"measurement": "MIC", "setting": "Streptococcus pneumoniae [4]", "value": 0.06, "unit": "µg/mL"},
      {"measurement": "MIC", "setting": "Streptococcus pneumoniae [4]; Streptococcus pneumoniae, 24, read-out: MIC", "value": 0.06, "unit": "µg/mL"},
      {"measurement": "MIC", "setting": "Streptococcus pneumoniae [5]", "value": 0.008, "unit": "µg/mL"},
      {"measurement": "MIC", "setting": "Streptococcus pneumoniae [6]", "value": 0.016, "unit": "µg/mL"},
      {"measurement": "MIC", "setting": "Streptococcus pyogenes [7]", "value": 0.125, "unit": "µg/mL"},
      {"measurement": "MIC50", "setting": "Streptococcus pneumoniae [8]", "value": 0.03, "unit": "µg/mL"},
      {"measurement": "MIC90", "setting": "Streptococcus pneumoniae [8]", "value": 0.125, "unit": "µg/mL"},
      {"measurement": "MIC", "setting": "Streptococcus pyogenes [9]", "value": 0.25, "unit": "µg/mL"},
      {"measurement": "MIC", "setting": "Streptococcus pneumoniae [10]", "value": 0.06, "unit": "µg/mL"},
      {"measurement": "MIC", "setting": "Streptococcus pyogenes [11]", "value": 0.008, "unit": "µg/mL"},
      {"measurement": "MIC", "setting": "Streptococcus pneumoniae [12]", "value": 0.004, "unit": "µg/mL"},
      {"measurement": "MIC", "setting": "Streptococcus pyogenes [13]", "value": 0.5, "unit": "µg/mL"},
      {"measurement": "MIC", "setting": "Streptococcus pneumoniae [14]", "value": 0.125, "unit": "µg/mL"},
      {"measurement": "MIC", "setting": "Streptococcus pneumoniae [15]", "value": 0.03, "unit": "µg/mL"},
      {"measurement": "MIC", "setting": "Streptococcus pyogenes [16]", "value": 0.06, "unit": "µg/mL"},
      {"measurement": "MIC", "setting": "Streptococcus pyogenes [17]", "value": 0.03, "unit": "µg/mL"},
      {"measurement": "MIC50", "setting": "Streptococcus pneumoniae [18]", "value": 0.03, "unit": "µg/mL"},
      {"measurement": "MIC90", "setting": "Streptococcus pneumoniae [18]", "value": 0.5, "unit": "µg/mL"},
      {"measurement": "MIC50", "setting": "Streptococcus pneumoniae [19]", "value": 0.03, "unit": "µg/mL"},
      {"measurement": "MIC90", "setting": "Streptococcus pneumoniae [19]", "value": 0.125, "unit": "µg/mL"},
      {"measurement": "MIC", "setting": "Streptococcus pneumoniae [20]", "value": 0.06, "unit": "µg/mL"},
      {"measurement": "MIC", "setting": "Streptococcus pyogenes [21]", "value": 0.06, "unit": "µg/mL"},
      {"measurement": "MIC", "setting": "Streptococcus pyogenes [22]", "value": 0.016, "unit": "µg/mL"},
      {"measurement": "MIC50", "setting": "Streptococcus pyogenes [23]", "value": 0.5, "unit": "µg/mL"},
      {"measurement": "MIC90", "setting": "Streptococcus pyogenes [23]", "value": 1, "unit": "µg/mL"},
      {"measurement": "MIC", "setting": "Streptococcus pyogenes [24]", "value": 0.016, "unit": "µg/mL"},
      {"measurement": "MIC", "setting": "Streptococcus pyogenes [25]", "value": 0.03, "unit": "µg/mL"},
      {"measurement": "MIC", "setting": "Streptococcus pneumoniae [26]", "value": 0.008, "unit": "µg/mL"},
      {"measurement": "MIC50", "setting": "Streptococcus pneumoniae [27]", "value": 0.008, "unit": "µg/mL"},
      {"measurement": "MIC90", "setting": "Streptococcus pneumoniae [27]", "value": 0.015, "unit": "µg/mL"},
      {"measurement": "MIC", "setting": "Streptococcus pneumoniae [28]", "value": 0.016, "unit": "µg/mL"},
      {"measurement": "MIC", "setting": "Streptococcus pneumoniae [29]", "value": 0.008, "unit": "µg/mL"},
      {"measurement": "MIC50", "setting": "Streptococcus pneumoniae [30]", "value": 0.03, "unit": "µg/mL"},
      {"measurement": "MIC90", "setting": "Streptococcus pneumoniae [30]", "value": 0.5, "unit": "µg/mL"},
      {"measurement": "MIC50", "setting": "Streptococcus pneumoniae [31]", "value": 0.125, "unit": "µg/mL"},
      {"measurement": "MIC90", "setting": "Streptococcus pneumoniae [31]", "value": 0.25, "unit": "µg/mL"}
    ]}
  ]
}
